F508del corr = CFTR F508del correction in bronchial cells | activity (quench increase), % at 7.58 µM | CFBE cells, YFP halide quenching; stimulated with forskolin plus potentiator P3; % fluorescence drop versus neutral controls | hit rate 0.36% among 350,000 | AID 720511;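 active = mean added fluorescence quench of at least 8% versus neutral control, with both replicates also reaching 8%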;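 note: cells transiently co-express mutant CFTR-F508del with the halide-sensitive YFP; corrector assay measuring rescue of mutant channel to the surface after 24 h compound exposure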
E-sel inducer = E-selectin induction on HUVECs; AID 686992; hit rate 0.37% among 260,000; HUVEC E-selectin immunofluorescence imaging; normalized: neutral wells 0, TNF-alpha wells 100; P16581; activation, % at 7.58 µM;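 active = mean E-selectin-positive cell signal at least 10% of the positive control, reached in at least 60% of replicates, without over 20% cell loss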
Target sequence (P16581 whole entry, looked up): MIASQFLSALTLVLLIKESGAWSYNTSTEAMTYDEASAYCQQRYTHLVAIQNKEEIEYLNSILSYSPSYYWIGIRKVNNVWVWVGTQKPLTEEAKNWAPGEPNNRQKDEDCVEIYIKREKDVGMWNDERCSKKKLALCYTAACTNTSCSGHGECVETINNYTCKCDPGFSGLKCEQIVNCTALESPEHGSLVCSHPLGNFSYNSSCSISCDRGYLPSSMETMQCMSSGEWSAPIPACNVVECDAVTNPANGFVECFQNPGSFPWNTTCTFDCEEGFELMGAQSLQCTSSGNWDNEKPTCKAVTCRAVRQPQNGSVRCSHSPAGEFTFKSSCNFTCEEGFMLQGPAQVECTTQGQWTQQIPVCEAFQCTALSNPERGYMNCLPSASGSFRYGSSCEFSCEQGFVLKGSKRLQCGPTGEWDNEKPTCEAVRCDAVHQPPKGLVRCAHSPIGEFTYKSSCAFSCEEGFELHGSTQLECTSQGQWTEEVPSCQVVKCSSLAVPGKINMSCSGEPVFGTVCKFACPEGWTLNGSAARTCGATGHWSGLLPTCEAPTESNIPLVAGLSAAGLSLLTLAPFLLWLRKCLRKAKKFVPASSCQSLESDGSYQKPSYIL
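Test system: HUVEC | Signal: Immunofluorescence imaging | Read-out: Percent E-selectin-positive cells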
XiGFP reactiv = activators of X-chromosome reactivation in mouse fibroblasts | XiGFP mouse fibroblasts, % GFP-positive cells imaging, 3 d; cells co-treated with 5-aza-dC sensitizer; scaled so ellipticine positive control = 100% | activation, % at 7.58 µM | hit rate 0.055% among 360,000;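 active = mean normalized replicate activation at least 10% and every replicate at or above 10%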
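System: XiGFP fibroblasts, SV40-immortalized. Medium: DMEM plus 5-aza-dC sensitizer. Doses: single point. Timing: 3 d treatment, 15 min room-temperature fixation. Control set: ellipticine 6 µM.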
A number is an active result; ! = not active in a repeat. Sampled rows, rich in hits. Any-hit rate of the full collection: about 0.61%.

For C[C@H]1CN([C@@H](C)CO)C(=O)c2cc(/C=C/c3ccccc3)cnc2O[C@@H]1CN(C)C(=O)C1CCC1 the results were F508del corr inactive, E-sel inducer inactive and XiGFP reactiv inactive.
NS(=O)(=O)c1ccc2nc(NC(=O)c3ccc4c(c3)OCCO4)sc2c1 was read as F508del corr 8.9, E-sel inducer inactive and XiGFP reactiv inactive.
For O=C(C[C@@H]1CC[C@@H]2NC[C@H](O)COC[C@H]2O1)NCCN1CCCC1 the results were F508del corr inactive, E-sel inducer inactive and XiGFP reactiv inactive.
`O=S(=O)(Nc1cccc(S(=O)(=O)N2CCCC2)c1)c1ccc(Cl)s1` gave F508del corr inactive, E-sel inducer inactive and XiGFP reactiv inactive.
`COC1=CC(=O)c2nc(Cl)ccc2C1=O` gave F508del corr inactive, E-sel inducer inactive and XiGFP reactiv inconclusive.
`O=C(CSc1ncccn1)NC1CCCC1` gave F508del corr inactive, E-sel inducer inactive and XiGFP reactiv inactive.
For O=C(C[C@H]1C[C@H]2c3cc(NC(=O)NC4CCCC4)ccc3O[C@H]2[C@H](CO)O1)NCc1ccccn1 the results were F508del corr inactive, E-sel inducer inactive and XiGFP reactiv inactive.
For C[C@H](CO)N1C[C@H](C)[C@H](CN(C)C(=O)Cc2ccccc2)OCCCC[C@H](C)Oc2ccc(NS(=O)(=O)c3ccccc3)cc2C1=O the results were F508del corr inactive, E-sel inducer inactive and XiGFP reactiv inactive.
For COc1cc(C2c3[nH]c4ccccc4c3C[C@H]3C(=O)N(CCO)CC(=O)N23)cc(OC)c1OC (some centres undefined) the results were F508del corr inactive, E-sel inducer inactive and XiGFP reactiv inactive.
For CN1CC[C@]23c4ccccc4N[C@H]1[C@]21CCN(C)[C@H]3Nc2ccccc21 the results were F508del corr inactive, E-sel inducer inactive and XiGFP reactiv inactive.
Screening Cc1noc(C)c1S(=O)(=O)Nc1ccc2c(c1)C(=O)N([C@H](C)CO)C[C@H](C)[C@@H](CN(C)Cc1ccc(Cl)c(Cl)c1)O2 returned F508del corr inactive and XiGFP reactiv inactive.
`COc1ccc(CC(=O)Nc2nnc(CC(C)C)s2)cc1S(=O)(=O)N1CCOCC1` gave F508del corr inactive, E-sel inducer inactive and XiGFP reactiv inactive.
For C[C@H]1CN([C@@H](C)CO)C(=O)Cc2cc(NS(=O)(=O)c3ccc(F)cc3)ccc2O[C@@H]1CN(C)C(=O)NC1CCCCC1 the results were F508del corr inactive, E-sel inducer inactive and XiGFP reactiv inactive.
For O=C(O)c1ccccc1-c1c2cc(I)c(=O)c(I)c-2oc2c(I)c(O)c(I)cc12 the results were F508del corr 8.7!, E-sel inducer inactive and XiGFP reactiv inactive.
Cc1ccc2c(c1)c1c(n2CC(O)Cn2c(C)nc3ccccc32)CCCC1 (centres undefined) was read as F508del corr inactive, E-sel inducer 69.3 and XiGFP reactiv inactive.
CC1CCN(C(=O)c2ccc(S(=O)(=O)N3CCCCCC3)cc2)CC1 was read as F508del corr inactive, E-sel inducer inactive and XiGFP reactiv inactive.
O=C(NCC[C@@H]1CC[C@@H](NC(=O)c2cnccn2)[C@@H](CO)O1)Nc1ccc(Cl)cc1 was read as F508del corr inactive, E-sel inducer inactive and XiGFP reactiv inactive.
C[C@H](CO)N1C[C@H](C)[C@@H](CN(C)Cc2ccncc2)Oc2ccc(NS(C)(=O)=O)cc2CC1=O was read as F508del corr inactive, E-sel inducer inactive and XiGFP reactiv inactive.
Screening C[C@@H]1CN([C@H](C)CO)C(=O)c2cc(C#CC(C)(C)O)cnc2O[C@@H]1CN(C)C(=O)C1CCC1 returned F508del corr inactive, E-sel inducer inactive and XiGFP reactiv inactive.
For C[C@H](CO)N1C[C@H](C)[C@H](CN(C)Cc2ccncc2)Oc2ccc(NS(C)(=O)=O)cc2CC1=O the results were F508del corr inactive, E-sel inducer 256.7 and XiGFP reactiv inactive.
COc1ccc(S(=O)(=O)N(C)C[C@@H]2OCCCC[C@@H](C)Oc3ccc(NS(=O)(=O)c4c(C)noc4C)cc3C(=O)N([C@H](C)CO)C[C@@H]2C)cc1 was read as F508del corr inactive, E-sel inducer inactive and XiGFP reactiv inactive.

High-throughput results from PubChem.
